Results taken from ChEMBL document CHEMBL1770086, “Design and synthesis of benzoxazole containing indole analogs as peroxisome proliferator-activated receptor-γ/δ dual agonists” (Bioorg Med Chem Lett, 2011).
Activity calls are given as the source filed them.

How the values were obtained:
Format in all cases: functional, cell-based
Details in all cases: CV-1
[1] = biological target: T1, Peroxisome proliferator-activated receptor alpha (Mus musculus) (UniProt P23204); assay: Agonist activity at mouse PPARalpha expressed in CV1 cells co-expressing tk-PPRE-luciferase vector assessed as transient transactivation at 20 uM after 24 hrs by luciferase reporter gene assay relative to GW0746
T1 sequence (whole entry): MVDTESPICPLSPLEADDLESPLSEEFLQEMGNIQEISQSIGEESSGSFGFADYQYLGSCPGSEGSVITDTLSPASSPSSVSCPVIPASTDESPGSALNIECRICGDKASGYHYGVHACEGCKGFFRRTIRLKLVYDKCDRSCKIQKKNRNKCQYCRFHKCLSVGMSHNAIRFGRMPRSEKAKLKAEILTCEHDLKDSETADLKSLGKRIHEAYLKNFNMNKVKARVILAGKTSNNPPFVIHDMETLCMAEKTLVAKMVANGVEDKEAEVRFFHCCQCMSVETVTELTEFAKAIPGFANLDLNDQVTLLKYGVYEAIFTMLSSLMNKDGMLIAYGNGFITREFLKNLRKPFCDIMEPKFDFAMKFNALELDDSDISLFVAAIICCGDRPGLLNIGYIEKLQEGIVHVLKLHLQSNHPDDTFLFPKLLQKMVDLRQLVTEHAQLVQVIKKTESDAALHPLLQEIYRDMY
Procedure, shortened: (§1)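 CV-1 cells seeded at 1.5 × 10⁵ cells/well in DMEM with 10% FBS. Transient transfection for 6 h with PPAR expression vector, tk-PPRE-luciferase reporter and β-galactosidase plasmid, then 24 h of compound exposure. Luciferase read in cell lysates. β-gal read as absorbance at 410 nm. Activity expressed as luciferase/β-gal. Not active means below 10% transactivation at 20 µM. At least three separate experiments.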

[2] = biological target: T2, Peroxisome proliferator-activated receptor delta (Mus musculus) (UniProt P35396); assay: Agonist activity at mouse PPARdelta expressed in CV1 cells co-expressing tk-PPRE-luciferase vector assessed as transient transactivation at 20 uM after 24 hrs by luciferase reporter gene transactivation assay relative to GW0742; procedure, shortened: as §1
T2 sequence (whole entry): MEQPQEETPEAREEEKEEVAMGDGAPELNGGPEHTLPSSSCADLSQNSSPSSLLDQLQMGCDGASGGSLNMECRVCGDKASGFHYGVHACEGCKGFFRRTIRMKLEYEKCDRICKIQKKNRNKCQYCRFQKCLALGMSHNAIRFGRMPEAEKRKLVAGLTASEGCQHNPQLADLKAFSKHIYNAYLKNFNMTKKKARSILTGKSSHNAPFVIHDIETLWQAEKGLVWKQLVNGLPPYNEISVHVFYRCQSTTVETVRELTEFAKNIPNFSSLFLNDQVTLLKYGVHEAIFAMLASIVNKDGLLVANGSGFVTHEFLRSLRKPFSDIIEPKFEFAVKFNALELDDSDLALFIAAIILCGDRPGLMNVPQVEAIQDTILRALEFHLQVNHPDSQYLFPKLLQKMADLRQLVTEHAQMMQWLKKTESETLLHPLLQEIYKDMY

[3] = biological target: T3, Peroxisome proliferator-activated receptor gamma (Mus musculus) (UniProt P37238); assay: Agonist activity at mouse PPARgamma expressed in CV1 cells co-expressing tk-PPRE-luciferase vector assessed as transient transactivation at 20 uM after 24 hrs by luciferase reporter gene transactivation assay relative to rosiglitazone; procedure, shortened: as §1
T3 sequence (whole entry): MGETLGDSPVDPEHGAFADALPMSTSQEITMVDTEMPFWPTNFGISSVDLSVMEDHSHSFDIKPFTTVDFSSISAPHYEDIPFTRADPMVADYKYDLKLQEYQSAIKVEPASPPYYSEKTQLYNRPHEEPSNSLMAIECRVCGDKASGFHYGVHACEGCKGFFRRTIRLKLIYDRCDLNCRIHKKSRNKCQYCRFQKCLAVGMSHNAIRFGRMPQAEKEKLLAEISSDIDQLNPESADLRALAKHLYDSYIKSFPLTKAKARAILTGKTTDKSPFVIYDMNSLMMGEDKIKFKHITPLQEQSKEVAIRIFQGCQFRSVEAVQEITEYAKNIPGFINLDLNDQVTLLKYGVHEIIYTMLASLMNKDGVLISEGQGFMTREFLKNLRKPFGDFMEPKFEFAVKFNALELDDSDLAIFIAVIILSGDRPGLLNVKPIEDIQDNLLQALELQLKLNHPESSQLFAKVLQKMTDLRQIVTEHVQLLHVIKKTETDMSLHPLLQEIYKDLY

| Structure (SMILES) | Activity [1] | Activity [2] | Activity [3] |
| --- | --- | --- | --- |
| CN(CCOc1ccc2cc(C(=O)O)[nH]c2c1)c1nc2ccccc2o1 | inactive | inactive | inactive |
| COC(=O)Cc1cn(Cc2ccc(F)cc2)c2ccc(OCCCN(C)c3nc4ccccc4o3)cc12 | inactive | inactive | inactive |
| CN(CCOc1ccc2cc(C(=O)O)[nH]c2c1)c1nc2ccccc2s1 | inactive | 14.6% | inactive |
| CN(CCOc1ccc2cc(C(=O)O)n(C)c2c1)c1nc2ccccc2o1 | inactive | inactive | inactive |
| CN(CCOc1ccc2cc(C(=O)O)n(C)c2c1)c1nc2ccccc2s1 | 13.6% | 27.9% | 29.6% |
| CCn1cc(CC(=O)O)c2cc(OCCN(C)c3nc4ccccc4o3)ccc21 | inactive | 32.9% | 66.7% |
| CCn1c(C(=O)O)cc2ccc(OCCN(C)c3nc4ccccc4o3)cc21 | inactive | inactive | 23.3% |
| COC(=O)Cc1cn(C(=O)c2ccc(Cl)cc2)c2ccc(OCCCN(C)c3nc4ccccc4o3)cc12 | inactive | 18.3% | 28.9% |
| CN(CCCOc1ccc2[nH]cc(CC(=O)O)c2c1)c1nc2ccccc2o1 | inactive | inactive | 18.3% |
| CN(CCOc1ccc2c(c1)c(CC(=O)O)cn2C)c1nc2ccccc2o1 | 28% | inactive | 58.6% |
| CN(CCOc1ccc2cc(C(=O)O)n(Cc3ccccc3)c2c1)c1nc2ccccc2o1 | 10% | 33.4% | 43.9% |
| CN(CCCOc1ccc2c(c1)c(CC(=O)O)cn2Cc1ccc(F)cc1)c1nc2ccccc2o1 | 13.3% | inactive | 15.8% |
| CN(CCCOc1ccc2c(c1)c(CC(=O)O)cn2CC(=O)O)c1nc2ccccc2o1 | inactive | inactive | inactive |
| CCn1c(C(=O)O)cc2ccc(OCCN(C)c3nc4ccccc4s3)cc21 | 16.7% | 68.8% | 66.4% |
| COC(=O)Cc1c[nH]c2ccc(OCCCN(C)c3nc4ccccc4o3)cc12 | inactive | inactive | 42.1% |
| CN(CCOc1ccc2[nH]cc(CC(=O)O)c2c1)c1nc2ccccc2o1 | inactive | inactive | 28.1% |
| COC(=O)Cc1cn(CC(=O)OC)c2ccc(OCCCN(C)c3nc4ccccc4o3)cc12 | inactive | inactive | 37.1% |
